The record followed here is ChEMBL document CHEMBL1275451, “In vitro susceptibilities of invasive isolates of Candida species: rapid increase in rates of fluconazole susceptible-dose dependent Candida glabrata isolates” (2008).

Values after ≈ are worked out from the molar mass of the structure shown. *1 amine or outer side, *2 acyl side, *3 side chain or, on linkers, in order; H or OH if unused. Where a SMILES comes first, the peptide text is derived from it. Bridges are numbered along the chain shown (N, C = ends). [ ]: non-standard residue; d: D form. The star is where a group is joined. hTyr(3S-OH,4S-OH,3'-OSO3H) = N[C@H](C(=O)O)[C@H](O)[C@@H](O)c1ccc(O)c(OS(=O)(=O)O)c1; pTerphenylCO(4''-OnC5H11) = CCCCCOc1ccc(-c2ccc(-c3ccc(C(=O)*)cc3)cc2)cc1; Orn(4R-OH,5R-OH) = O=C([C@H](C[C@@H](O)[C@@H](O)N[*:3])N[*:1])[*:2]; hTyr(3S-OH,4S-OH) = N[C@H](C(=O)O)[C@H](O)[C@@H](O)c1ccc(O)cc1; Pro(3S-OH,4S-Me) = C[C@H]1CN[C@H](C(=O)O)[C@H]1O; X1 = CCCCCOc1ccc(-c2cc(-c3ccc(C(=O)*)cc3)no2)cc1; Gln(3R-OH) = NC(=O)C[C@@H](O)[C@H](N)C(=O)O; Hyp = O=C(O)[C@@H]1C[C@@H](O)CN1

What all share (type): functional
For assay [1], the system named is Candida parapsilosis. Briefly: Antifungal activity against Candida parapsilosis after 48 hrs by CLSI method. As to conditions: Lodderomyces parapsilosis. The essentials:
(§1)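 Broth microdilution MICs were run on invasive clinical Candida isolates under CLSI M27-A2, with incubation at 35°C for 48 h before reading. Control strains were C. parapsilosis ATCC 22019 and C. krusei ATCC 6258. MICs were interpreted under the same guideline to place isolates as susceptible, susceptible-dose dependent or resistant, reported as percentage of isolates per category, with MIC range, MIC50 and MIC90.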

Assay [2] relates to Meyerozyma guilliermondii. Nature of the assay: Antifungal activity against Candida guilliermondii after 48 hrs by CLSI method.
The subject of assay [3] is Clavispora lusitaniae. Nature of the assay: Antifungal activity against Candida lusitaniae after 48 hrs by CLSI method.
Assay [4] has as its system Nakaseomyces glabratus. Briefly: Antifungal activity against Candida glabrata after 48 hrs by CLSI method.
Assay [5] deals with Candida albicans. Nature of the assay: Antifungal activity against Candida albicans after 48 hrs by CLSI method.
Assay [6] deals with Candida tropicalis. Briefly: Antifungal activity against Candida tropicalis after 48 hrs by CLSI method. The essentials:
as §1

Assay [7] relates to Pichia kudriavzevii. Briefly: Antifungal activity against Candida krusei after 48 hrs by CLSI method. The essentials: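 Broth microdilution MICs were run on invasive clinical Candida isolates under CLSI M27-A2, with incubation at 35°C for 48 h before reading. MICs were interpreted under the same guideline to place isolates as susceptible, susceptible-dose dependent or resistant, reported as percentage of isolates per category, with MIC range, MIC50 and MIC90.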

On to `CCCCCOc1ccc(-c2cc(-c3ccc(C(=O)N[C@H]4C[C@@H](O)[C@@H](O)NC(=O)[C@@H]5[C@@H](O)[C@@H](C)CN5C(=O)[C@H]([C@H](O)CC(N)=O)NC(=O)[C@H]([C@H](O)[C@@H](O)c5ccc(O)c(OS(=O)(=O)O)c5)NC(=O)[C@@H]5C[C@@H](O)CN5C(=O)[C@H]([C@@H](C)O)NC4=O)cc3)no2)cc1` [MICAFUNGIN] (X1-[Orn(4R-OH,5R-OH)]T[Hyp][hTyr(3S-OH,4S-OH,3'-OSO3H)][Gln(3R-OH)][Pro(3S-OH,4S-Me)]; lactam 1-C), for which the MIC50 (as a rule, an inhibitory concentration at the 50% level, which refers to growth in some studies and to a panel of isolates in others) came to 2 µg/mL (≈ 1.57 µM) in assay [1]; 1 µg/mL (≈ 0.787 µM) in assay [2]; 0.25 µg/mL (≈ 0.197 µM) in assay [3]; 0.06 µg/mL (≈ 0.0472 µM) in assay [4]; 0.007 µg/mL (≈ 0.00551 µM) in assay [5]; 0.06 µg/mL (≈ 0.0472 µM) in assay [6]. The compound also yielded an MIC50 in assay [7] of 0.25 µg/mL (≈ 0.197 µM). For the same compound, the MIC90 (commonly an inhibitory concentration at the 90% level, which refers to growth in some studies and to a panel of isolates in others) in assay [1] was 2 µg/mL (≈ 1.57 µM); in assay [2], 1 µg/mL (≈ 0.787 µM); in assay [3], 0.25 µg/mL (≈ 0.197 µM); in assay [4] it was 0.06 µg/mL (≈ 0.0472 µM); in assay [5] it was 0.015 µg/mL (≈ 0.0118 µM); in assay [6] it was 0.12 µg/mL (≈ 0.0945 µM). In assay [7], this compound had an MIC90 of 0.5 µg/mL (≈ 0.394 µM). Also, the MIC (commonly the lowest concentration that inhibits growth of the organism) in assay [5] is 0.007 µg/mL (≈ 0.00551 µM); in assay [6], 0.06 µg/mL (≈ 0.0472 µM); in assay [7], 0.25 µg/mL (≈ 0.197 µM).
Consider `CC[C@H](C)C[C@H](C)CCCCCCCCC(=O)N[C@H]1C[C@@H](O)[C@@H](NCCN)NC(=O)[C@@H]2[C@@H](O)CCN2C(=O)[C@H]([C@H](O)CCN)NC(=O)[C@H]([C@H](O)[C@@H](O)c2ccc(O)cc2)NC(=O)[C@@H]2C[C@@H](O)CN2C(=O)[C@H]([C@@H](C)O)NC1=O` [CASPOFUNGIN], for which the MIC50 was 1 µg/mL (≈ 0.915 µM) in assay [1]; 2 µg/mL (≈ 1.83 µM) in assay [2]; 2 µg/mL (≈ 1.83 µM) in assay [3]; 0.25 µg/mL (≈ 0.229 µM) in assay [4]; 0.25 µg/mL (≈ 0.229 µM) in assay [5]; 0.25 µg/mL (≈ 0.229 µM) in assay [6]. This compound also gave an MIC50 in assay [7] of 1 µg/mL (≈ 0.915 µM). Besides, the MIC90 came to 2 µg/mL (≈ 1.83 µM) in assay [1]; 2 µg/mL (≈ 1.83 µM) in assay [2]; 2 µg/mL (≈ 1.83 µM) in assay [3]; 0.25 µg/mL (≈ 0.229 µM) in assay [4]; 0.25 µg/mL (≈ 0.229 µM) in assay [5]; 0.5 µg/mL (≈ 0.457 µM) in assay [6]. Also, the MIC90 in assay [7] was found to be 1 µg/mL (≈ 0.915 µM).
Take `CC[C@@H]([C@H](C)O)n1ncn(-c2ccc(N3CCN(c4ccc(OC[C@@H]5CO[C@@](Cn6cncn6)(c6ccc(F)cc6F)C5)cc4)CC3)cc2)c1=O` [POSACONAZOLE]: the MIC in assay [1] amounted to 0.03 µg/mL (≈ 0.0428 µM); in assay [5], 0.015 µg/mL (≈ 0.0214 µM). Also, the MIC50 in assay [1] worked out at 0.03 µg/mL (≈ 0.0428 µM); in assay [2], 0.12 µg/mL (≈ 0.171 µM); in assay [3], 0.03 µg/mL (≈ 0.0428 µM); in assay [4] it was 0.5 µg/mL (≈ 0.713 µM); in assay [5], 0.015 µg/mL (≈ 0.0214 µM); in assay [6] it was 0.06 µg/mL (≈ 0.0856 µM). The compound further showed an MIC50 in assay [7] of 0.25 µg/mL (≈ 0.357 µM). Also, the MIC90 in assay [1] amounted to 0.06 µg/mL (≈ 0.0856 µM); in assay [2], 0.25 µg/mL (≈ 0.357 µM); in assay [3], 0.03 µg/mL (≈ 0.0428 µM); in assay [4], 0.5 µg/mL (≈ 0.713 µM); in assay [5] it was 0.03 µg/mL (≈ 0.0428 µM); in assay [6], 0.25 µg/mL (≈ 0.357 µM). In assay [7], the MIC90 is 0.25 µg/mL (≈ 0.357 µM).
Turning to `CCCCCOc1ccc(-c2ccc(-c3ccc(C(=O)N[C@H]4C[C@@H](O)[C@@H](O)NC(=O)[C@@H]5[C@@H](O)[C@@H](C)CN5C(=O)[C@H]([C@@H](C)O)NC(=O)[C@H]([C@H](O)[C@@H](O)c5ccc(O)cc5)NC(=O)[C@@H]5C[C@@H](O)CN5C(=O)[C@H]([C@@H](C)O)NC4=O)cc3)cc2)cc1` [ANIDULAFUNGIN] ({pTerphenylCO(4''-OnC5H11)}-[Orn(4R-OH,5R-OH)]T[Hyp][hTyr(3S-OH,4S-OH)]T[Pro(3S-OH,4S-Me)]; lactam 1-C), the MIC50 in assay [1] is 1 µg/mL (≈ 0.877 µM); in assay [2], 1 µg/mL (≈ 0.877 µM); in assay [3], 0.06 µg/mL (≈ 0.0526 µM); in assay [4] it was 0.03 µg/mL (≈ 0.0263 µM); in assay [5], 0.015 µg/mL (≈ 0.0132 µM); in assay [6], 0.03 µg/mL (≈ 0.0263 µM). In assay [7], this compound displayed an MIC50 of 0.12 µg/mL (≈ 0.105 µM). Also, the MIC90 in assay [1] was found to be 2 µg/mL (≈ 1.75 µM); in assay [2], 2 µg/mL (≈ 1.75 µM); in assay [3] it was 0.12 µg/mL (≈ 0.105 µM); in assay [4], 0.03 µg/mL (≈ 0.0263 µM); in assay [5], 0.015 µg/mL (≈ 0.0132 µM); in assay [6], 0.06 µg/mL (≈ 0.0526 µM). Further, the MIC90 in assay [7] was 0.25 µg/mL (≈ 0.219 µM). For the same compound, the lowest concentration to inhibit growth in assay [5] (MIC) was 0.015 µg/mL (≈ 0.0132 µM).
